Measured values as given in ChEMBL document CHEMBL1139875, “Discovery of 4-aminobutyric acid derivatives possessing anticonvulsant and antinociceptive activities: a hybrid pharmacophore approach” (2007).
The source made the active and inactive calls. No cut-off for these calls is given here.

Experiments:
[1] = tested on: Mus musculus; experiment: Anticonvulsant activity in Swiss Albino mouse at 300 mg/kg, ip after 0.5 hr by MES test; type: functional, organism-based; set-up: dose 300 mg/kg
Summary of the method: (§1)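 Mice (Swiss, 20-25 g) given i.p. doses of 30, 100 and 300 mg/kg under ADD program protocols, three per group, examined at 0.5 and 4 h in MES, scPTZ, scSTY or scPIC seizure tests. Value is the minimum dose protecting half or more of the mice.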

[2] = tested on: Mus musculus; experiment: Anticonvulsant activity in Swiss Albino mouse at 300 mg/kg, ip after 4 hrs by MES test; type: functional, organism-based; set-up: dose 300 mg/kg; summary of the method: as §1
[3] = tested on: Mus musculus; experiment: Anticonvulsant activity in Swiss Albino mouse at 300 mg/kg, ip after 0.5 hr by scPTZ test; type: functional, organism-based; set-up: dose 300 mg/kg; summary of the method: as §1
[4] = tested on: Mus musculus; experiment: Anticonvulsant activity in Swiss Albino mouse at 300 mg/kg, ip after 0.5 hr by scSTY test; type: functional, organism-based; set-up: dose 300 mg/kg; summary of the method: as §1
[5] = tested on: Mus musculus; experiment: Anticonvulsant activity in Swiss Albino mouse at 300 mg/kg, ip after 4 hrs by scSTY test; type: functional, organism-based; set-up: dose 300 mg/kg; summary of the method: as §1
[6] = tested on: Mus musculus; experiment: Anticonvulsant activity in Swiss Albino mouse at 300 mg/kg, ip after 0.5 hr by scPIC test; type: functional, organism-based; set-up: dose 300 mg/kg; summary of the method: as §1
[7] = tested on: Mus musculus; experiment: Anticonvulsant activity in Swiss Albino mouse at 300 mg/kg, ip after 4 hrs by scPIC test; type: functional, organism-based; set-up: dose 300 mg/kg; summary of the method: as §1
[8] = tested on: Mus musculus; experiment: Neurotoxicity in Swiss Albino mouse at 300 mg/kg, ip after 0.5 hr by rotarod test; type: functional, organism-based; set-up: dose 300 mg/kg
Summary of the method: (§2)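 Swiss mice (20-25 g) are trained on an accelerating rotorod (10 rpm, 3.2 cm rod), then injected i.p. at 30, 100 or 300 mg/kg, with three per group. Neurotoxicity means failure to keep equilibrium for at least 1 min in each of three trials, checked at 0.5 and 4 h. The value reported is the minimum dose affecting half or more of the mice.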

[9] = tested on: Mus musculus; experiment: Neurotoxicity in Swiss Albino mouse at 300 mg/kg, ip after 4 hrs by rotarod test; type: functional, organism-based; set-up: dose 300 mg/kg; summary of the method: as §2
[10] = tested on: Mus musculus; experiment: Analgesic activity in Swiss Albino mouse assessed as number of acetic acid-induced writhing per 30 min after 100 mg/kg, ip; type: functional; conditions: route intraperitoneal
Summary of the method: (§3)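 Mice in groups of six dosed i.p. at 100 mg/kg, controls receiving 30% v/v PEG 400 in water. Writhing induced by i.p. 0.1 mL of 3% v/v acetic acid 1 h after drug. Writhes (abdominal stretch with at least one hind limb extended) counted over 30 min; % inhibition calculated. Mean ± SEM, Student's t test.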

[11] = tested on: Mus musculus; experiment: Analgesic activity in Swiss Albino mouse assessed as inhibition of acetic acid-induced writhing responses at 100 mg/kg, ip; type: functional; conditions: route intraperitoneal; summary of the method: as §3
[12] = tested on: Rattus norvegicus; experiment: Effect on spontaneous pain in Sprague-Dawley rat CCI model assessed as duration of paw withdrawal at 100 mg/kg, ip after 0.5 hr; type: functional; conditions: route intraperitoneal
Summary of the method: (§4)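 CCI rats (n = 4) dosed 100 mg/kg i.p. (vehicle 30% v/v PEG 400 in water). After 10 min acclimatization in a cage 5 cm above ground, cumulative time the ipsilateral paw was held off the floor over 5 min recorded, excluding locomotion lifts. Mean ± SEM; ANOVA/Bonferroni versus predrug.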

[13] = tested on: Rattus norvegicus; experiment: Effect on spontaneous pain in Sprague-Dawley rat CCI model assessed as duration of paw withdrawal at 100 mg/kg, ip after 1 hr; type: functional; conditions: route intraperitoneal; summary of the method: as §4
[14] = tested on: Rattus norvegicus; experiment: Effect on spontaneous pain in Sprague-Dawley rat CCI model assessed as duration of paw withdrawal at 100 mg/kg, ip after 1.5 hrs; type: functional; conditions: route intraperitoneal
Summary of the method: (§5)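 Unilateral CCI of sciatic nerve (Bennett and Xie) in Sprague-Dawley rats under i.p. pentobarbital sodium (65 mg/kg). Spontaneous pain is scored over 5 min after 10 min acclimatization, as cumulative time the ipsilateral paw is held off the floor. Paw lifts from locomotion or repositioning are excluded. Drug is given at 100 mg/kg i.p. with 30% v/v PEG 400 vehicle. Mean ± SEM, n = 4, compared with predrug by ANOVA/Bonferroni.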

[15] = tested on: Rattus norvegicus; experiment: Effect on spontaneous pain in Sprague-Dawley rat CCI model assessed as duration of paw withdrawal at 100 mg/kg, ip after 2 hrs; type: functional; conditions: route intraperitoneal; summary of the method: as §5
[16] = tested on: Rattus norvegicus; experiment: Anti-dynamic allodynia effect in Sprague-Dawley rat SNL model assessed as latency to paw withdrawal 100 mg/kg, ip after 0.5 hr; type: functional; conditions: route intraperitoneal
Summary of the method: (§6)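 Left L5 spinal nerve ligation rats, tested preoperatively and 9 days postoperatively, then given 100 mg/kg i.p. (vehicle 30% v/v PEG 400 in water). After 10 min acclimatization, plantar surface of affected paw stroked mildly with a cotton-bud; paw lift response recorded. n = 4; retested 0.5-2.5 h post-dose.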

[17] = tested on: Rattus norvegicus; experiment: Anti-dynamic allodynia effect in Sprague-Dawley rat SNL model assessed as latency to paw withdrawal 100 mg/kg, ip after 1 hr; type: functional; conditions: route intraperitoneal; summary of the method: as §6
[18] = tested on: Rattus norvegicus; experiment: Anti-dynamic allodynia effect in Sprague-Dawley rat SNL model assessed as latency to paw withdrawal 100 mg/kg, ip after 1.5 hrs; type: functional; conditions: route intraperitoneal; summary of the method: as §6
[19] = tested on: Rattus norvegicus; experiment: Anti-dynamic allodynia effect in Sprague-Dawley rat SNL model assessed as latency to paw withdrawal 100 mg/kg, ip after 2 hrs; type: functional; conditions: route intraperitoneal; summary of the method: as §6
[20] = tested on: Rattus norvegicus; experiment: Anti-dynamic allodynia effect in Sprague-Dawley rat SNL model assessed as latency to paw withdrawal 100 mg/kg, ip after 2.5 hrs; type: functional; conditions: route intraperitoneal; summary of the method: as §6
[21] = tested on: Rattus norvegicus; experiment: Anti-cold allodynia effect in Sprague-Dawley rat SNL model assessed as duration of paw withdrawal 100 mg/kg, ip after 0.5 hr; type: functional; conditions: route intraperitoneal
Summary of the method: (§7)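 Left L5 spinal nerve ligation under pentobarbital (65 mg/kg i.p.). Allodynic rats dosed i.p. 100 mg/kg, vehicle 30% v/v PEG 400 in water. Acetone (100-200 µL) misted onto midplantar affected paw after 10 min acclimatization; paw withdrawal duration, mean of three samples at least 3 min apart; n = 4 rats.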

[22] = tested on: Rattus norvegicus; experiment: Anti-cold allodynia effect in Sprague-Dawley rat SNL model assessed as duration of paw withdrawal 100 mg/kg, ip after 1 hrs; type: functional; conditions: route intraperitoneal; summary of the method: as §7
[23] = tested on: Rattus norvegicus; experiment: Anti-cold allodynia effect in Sprague-Dawley rat SNL model assessed as duration of paw withdrawal 100 mg/kg, ip after 1.5 hrs; type: functional; conditions: route intraperitoneal; summary of the method: as §7
[24] = tested on: Rattus norvegicus; experiment: Anti-cold allodynia effect in Sprague-Dawley rat SNL model assessed as duration of paw withdrawal 100 mg/kg, ip after 2 hrs; type: functional; conditions: route intraperitoneal; summary of the method: as §7
[25] = tested on: Rattus norvegicus; experiment: Anti-cold allodynia effect in Sprague-Dawley rat SNL model assessed as duration of paw withdrawal 100 mg/kg, ip after 2.5 hrs; type: functional; conditions: route intraperitoneal; summary of the method: as §7
[26] = tested on: Rattus norvegicus; experiment: Effect on spontaneous pain in Sprague-Dawley rat CCI model assessed as duration of paw withdrawal at 100 mg/kg, ip after 2.5 hrs; type: functional; conditions: route intraperitoneal; summary of the method: as §5
[27] = tested on: Rattus norvegicus; experiment: Antihyperalgesic effects in Sprague-Dawley rat CCI model assessed as duration of paw withdrawal at 100 mg/kg, ip after 0.5 hr; type: functional; conditions: route intraperitoneal
[28] = tested on: Rattus norvegicus; experiment: Antihyperalgesic effects in Sprague-Dawley rat CCI model assessed as duration of paw withdrawal at 100 mg/kg, ip after 1 hr; type: functional; conditions: route intraperitoneal
[29] = tested on: Rattus norvegicus; experiment: Antihyperalgesic effects in Sprague-Dawley rat CCI model assessed as duration of paw withdrawal at 100 mg/kg, ip after 1.5 hrs; type: functional; conditions: route intraperitoneal
[30] = tested on: Rattus norvegicus; experiment: Antihyperalgesic effects in Sprague-Dawley rat CCI model assessed as duration of paw withdrawal at 100 mg/kg, ip after 2 hrs; type: functional; conditions: route intraperitoneal
[31] = tested on: Rattus norvegicus; experiment: Antihyperalgesic effects in Sprague-Dawley rat CCI model assessed as duration of paw withdrawal at 100 mg/kg, ip after 2.5 hrs; type: functional; conditions: route intraperitoneal
[32] = tested on: Rattus norvegicus; experiment: Effect on spontaneous pain in Sprague-Dawley rat SNL model assessed as duration of paw withdrawal at 100 mg/kg, ip after 0.5 hr; type: functional; conditions: route intraperitoneal
Summary of the method: (§8)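 Rats underwent left L5 spinal nerve ligation (Kim and Chung) under i.p. pentobarbital (65 mg/kg). Spontaneous pain is recorded for 5 min after 10 min acclimatization, as cumulative duration the ipsilateral paw is lifted, excluding locomotor lifts. Dosing is 100 mg/kg i.p. in 30% v/v PEG 400/water, with testing at 0.5–2.5 h. Four rats, mean ± SEM versus predrug, one-way ANOVA with Bonferroni.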

[33] = tested on: Rattus norvegicus; experiment: Effect on spontaneous pain in Sprague-Dawley rat SNL model assessed as duration of paw withdrawal at 100 mg/kg, ip after 1 hr; type: functional; conditions: route intraperitoneal; summary of the method: as §8
[34] = tested on: Rattus norvegicus; experiment: Effect on spontaneous pain in Sprague-Dawley rat SNL model assessed as duration of paw withdrawal at 100 mg/kg, ip after 1.5 hrs; type: functional; conditions: route intraperitoneal; summary of the method: as §8
[35] = tested on: Rattus norvegicus; experiment: Effect on spontaneous pain in Sprague-Dawley rat SNL model assessed as duration of paw withdrawal at 100 mg/kg, ip after 2 hrs; type: functional; conditions: route intraperitoneal; summary of the method: as §8
[36] = tested on: Rattus norvegicus; experiment: Effect on spontaneous pain in Sprague-Dawley rat SNL model assessed as duration of paw withdrawal at 100 mg/kg, ip after 2.5 hrs; type: functional; conditions: route intraperitoneal; summary of the method: as §8

## C/C(=N\NC(=O)NCCCC(=O)O)c1ccc(C)cc1
[1]
  Activity: inactive
[2]
  Activity: inactive
[3]
  Activity: Active
[4]
  Activity: inactive
[5]
  Activity: inactive
[6]
  Activity: Active
[7]
  Activity: inactive
[8]
  Activity: Active
[9]
  Activity: inactive
[10]
  Activity: 32.5
[11]
  inhibition in vivo at 100 mg/kg: 82%
[12]
  Activity: 23.9 s
[13]
  Activity: 21.8 s
[14]
  Activity: 18.3 s
[15]
  Activity: 10.9 s
[16]
  Activity: 12.5 s
[17]
  Activity: 9.1 s
[18]
  Activity: 10.9 s
[19]
  Activity: 12.4 s
[20]
  Activity: 12.02 s
[21]
  Activity: 27.2 s
[22]
  Activity: 23.9 s
[23]
  Activity: 12.9 s
[24]
  Activity: 10.7 s
[25]
  Activity: 14.3 s
[26]
  Activity: 10.7 s
[27]
  Activity: 27.3 s
[28]
  Activity: 13.2 s
[29]
  Activity: 9.6 s
[30]
  Activity: 5.3 s
[31]
  Activity: 4.2 s
[32]
  Activity: 22.2 s
[33]
  Activity: 11.1 s
[34]
  Activity: 6.4 s
[35]
  Activity: 2.9 s
[36]
  Activity: 3.1 s
